Published values pooled from the literature.
Protocols differ between the studies behind these lines.
KDR: Vascular endothelial growth factor receptor 2 (KDR, Homo sapiens, UniProt P35968)
PIP5K1A: Phosphatidylinositol 4-phosphate 5-kinase type-1 alpha (PIP5K1A, Homo sapiens, UniProt Q99755)

Compound	target	test	conditions	measurement	result
Cc1cc(O)c(-c2ccc([C@@H](C)CN(C)C)cc2)c2c1[nH]c(=O)c1sccc12	Serine/threonine-protein kinase Nek4 (NEK4, Homo sapiens, UniProt P51957)	enzyme activity, inhibitor	0.1 µM	inhibition	0.965%
CC1=C(/C=C/C(C)=C/C=C/C(C)=C/C=C/C=C(C)/C=C/C=C(C)/C=C/C2=C(C)CCCC2(C)C)C(C)(C)CCC1	KDR	enzyme activity, inhibitor, TR-FRET	40 µM	inhibition	-6.3%
CC(=O)ON=C1C=CC(=C(C#N)c2ccccc2)C=C1	Glycogen synthase kinase-3 beta (GSK3B, Homo sapiens, UniProt P49841)	enzyme activity, inhibitor, ADP detection	20 µM	activity vs control	82%
CC(=O)/C=C/C=C(C)/C=C/C1=C(C)CC(O)CC1(C)C (stereo in doubt)	D14 (Oryza sativa, UniProt Q10QA5)	thermal stability, DSF	10 µM	ΔTm	2.75 °C
Cc1cc(S(=O)(=O)N[C@H]2CC[C@H](CN3CCN(c4ccc(C5CCC(=O)NC5=O)cc4F)CC3)CC2)ccc1Nc1ncc(C(F)(F)F)c(N2CCC[C@](C)(O)C2)n1 (stereo partly drawn)	PIP5K1A	binding, competition with immobilised ligand	1 µM	remaining binding	70%
C1=C/COCc2cc(ccc2OCCN2CCCC2)Nc2nccc(n2)-c2cccc(c2)COC/1	1-phosphatidylinositol 3-phosphate 5-kinase (PIKFYVE, Homo sapiens, UniProt Q9Y2I7)	cell-free assay	0.1 µM	remaining signal	17%
CCCCC(=O)Nc1ccc(-c2ccc3ncn(CCC)c(=O)c3c2)cn1	Interleukin-1 receptor-associated kinase 3 (IRAK3, Homo sapiens, UniProt Q9Y616)	binding, competition with immobilised ligand	0.5 µM	remaining binding	99%
COc1ccc2oc(-c3ccc4nc(N)oc4c3)c/c(=N\c3ccccc3NC(=O)CCN)c2c1	Activin receptor type-1-like (ACVRL1, Homo sapiens, UniProt P37023)	binding	1 µM	remaining binding	106%
COc1ccc(-c2cc(=O)c3c(O)cc(O[C@@H]4O[C@H](CO[C@@H]5O[C@@H](C)[C@H](O)[C@@H](O)[C@H]5O)[C@@H](O)[C@H](O)[C@H]4O)cc3o2)cc1O	KDR	enzyme activity, inhibitor, TR-FRET	40 µM	inhibition	51.5%
CNS(=O)(=O)c1ccc(Nc2ncc(C(F)(F)F)c(N3CCC[C@](C)(O)C3)n2)c(C)c1	PIP5K1A	binding, competition with immobilised ligand	1 µM	remaining binding	100%
CCN1/C(=C/C(C)=O)Sc2ccc(F)cc21	Vasopressin V1b receptor (AVPR1B, Homo sapiens, UniProt P47901)	ligand displacement, radioligand	10 µM	inhibition	2.63%
CC(C)c1ccc(Sc2ccc3nnc(C(F)(F)F)n3n2)cc1	Glutamate NMDA receptor; Grin1/Grin2a (Grin1/Grin2a, Rattus norvegicus, UniProt P35439+Q00959)	ion current, two-electrode voltage clamp	30 µM, oocytes	remaining activity	97%
